Results as given in ChEMBL document CHEMBL3627673, “Modification of cellular DNA by synthetic aziridinomitosenes” (Bioorg Med Chem, 2015).
Calls of active or inactive are those of the source. No cut-off for these calls is given here.

Tests used:
HuT78 = test: Antiproliferative activity against human HUT78 cells after 48 hrs by resazurin reduction assay; type: functional, cell-based; conditions: HuT78, 48 h
Procedure, shortened: (§1)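 Cells seeded at 8,000/well; adherent lines trypsinized and given 24 h at 37 °C in 5% CO2 before drug, media replaced with drug dilutions or vehicle. Drug exposure 48 h, then 0.1% resazurin added for 4-24 h. Fluorescence 530/590 nm, expressed as % of untreated, and IC50 from log(inhibitor) vs response fit. Mean ± SEM, ≥3 independent experiments, ≥3 wells each.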

Jurkat [1] = test: Induction of DNA modifying activity in human Jurkat cells assessed as increase in amount of crosslink DNA at 10 uM for 1 hr under hypoxic condition by Hoechst-33342 staining based fluorescence assay
Procedure, shortened: (§2)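 Jurkat cells (~5-6 x 10^6) were exposed to drug or PBS for 1 h (aerobic, or in a sealed 95% N2/5% CO2 chamber) before DNA isolation. DNA (3,750 ng) was mixed with Hoechst 33342 in 0.5x TE, ex/em 360/460 nm, read before and after 5 min at 96-98 °C, 5 min ice, and 5 min room temperature. Crosslinked fraction was taken against a dye-only control and converted to crosslinks/fragment = -ln(1-X). Two isolations, each in triplicate.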

Jurkat [2] = test: Induction of DNA modifying activity in human Jurkat cells assessed as increase in DNA-protein crosslink at 100 uM under aerobic condition by K-SDS assay (reference value: 4.5. +/- 1.5%); type: cell-based
Procedure, shortened: (§3)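 Jurkat cells (2 x 10^5) treated 1.5 h at 37 °C in complete RPMI-1640, aerobic or in sealed 95% N2/5% CO2 chamber. Lysed in 2% SDS/Tris pH 7.5; KCl precipitation, three 65 °C wash rounds, proteinase K 55 °C 3 h. Protein-linked and free DNA quantified by SYBR Green against standard; %DPC = linked/(linked+free) x100. Mean ± SEM, three experiments (n=9).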

[3] = Stability of the compound in methanol assessed as retention time by HPLC analysis; type: physicochemical
Jurkat [4] = test: Induction of DNA modifying activity in human Jurkat cells assessed as increase in H2O2-induced DNA strand break at 10 uM under aerobic condition by alkaline comet assay in presence of H2O2; type: cell-based
Procedure, shortened: (§4)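 Jurkat cells at 1 x 10^5/mL were exposed to drug or PBS for 1 h at 37 °C in 5% CO2 (hypoxic arm in an N2/CO2 chamber). They then received 100 µM H2O2 in PBS for 20 min at 4 °C. Cells were embedded in agarose and lysed overnight, unwound at pH >13 for 20 min, electrophoresed at 20 V for 30 min at 4 °C, and stained with SYBR Green. Tail extent moment (tail length x tail DNA) was measured from ≥50 cells over two experiments.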

Jurkat [5] = test: Induction of DNA modifying activity in human Jurkat cells assessed as tail extent moments at 10 uM under aerobic condition by alkaline comet assay in presence of 100 uM H2O2; procedure, shortened: as §4
[6] = Stability of the compound in DMEM media assessed as compound remaining at 250 uM after 7 hrs by HPLC analysis; type: physicochemical; conditions: read-out: Stability
Procedure, shortened: (§5)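 Stock in DMSO added to DMEM with 10% FBS and pen/strep to 250 µM final, then filtered. Injected every 15 min onto a phenyl column with detection at 254 and 480 nm. Mobile phase was acetonitrile (A) and pH 7.2 Tris (B) at 1.0 mL/min, 15 min gradient from 30% A to 70% A.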

Jurkat [7] = test: Induction of DNA modifying activity in human Jurkat cells assessed as increase in amount of crosslink DNA at 10 uM for 1 hr under aerobic condition by Hoechst-33342 staining based fluorescence assay; procedure, shortened: as §2
[8] = Stability of the compound in DMEM media assessed as compound remaining at 250 uM after 49 hrs by HPLC analysis; type: physicochemical; conditions: read-out: Stability; procedure, shortened: as §5
Jurkat [9] = test: Antiproliferative activity against human Jurkat T cells after 48 hrs by resazurin reduction assay; type: functional, cell-based; procedure, shortened: as §1
HL-60 = test: Antiproliferative activity against human HL60 cells after 48 hrs by resazurin reduction assay; type: functional, cell-based; conditions: HL-60, 48 h; procedure, shortened: as §1
HepG2 = test: Antiproliferative activity against human HepG2 cells after 48 hrs by resazurin reduction assay; type: functional, cell-based; conditions: HepG2, 48 h; procedure, shortened: as §1
HeLa = test: Antiproliferative activity against human HeLa cells after 48 hrs by resazurin reduction assay; type: functional, cell-based; procedure, shortened: as §1
Jurkat [10] = test: Antiproliferative activity against human Jurkat T cells in hypoxic condition after 48 hrs by resazurin reduction assay; type: functional, cell-based
Procedure, shortened: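 Jurkat cells held in a chamber purged 15 min with 95% N2/5% CO2, sealed, and incubated 1 h at 37 °C. Drug was diluted in N2/CO2-sparged PBS and added, then the chamber was purged again for 15 min and kept sealed at 37 °C for the assay. Resazurin readout was 530/590 nm, with IC50 from log(inhibitor) vs response fit.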

T47D = test: Antiproliferative activity against human T47D cells after 48 hrs by resazurin reduction assay; type: functional, cell-based; procedure, shortened: as §1
Jurkat [11] = test: Induction of DNA modifying activity in human Jurkat cells assessed as tail extent moments at 10 uM under hypoxic condition by alkaline comet assay in presence of 100 uM H2O2; procedure, shortened: as §4
Jurkat [12] = test: Induction of DNA modifying activity in human Jurkat cells assessed as DNA-protein crosslink at 100 uM under hypoxic condition by K-SDS assay; type: cell-based; procedure, shortened: as §3
[13] = Stability of the compound in DMEM media assessed as compound remaining at 250 uM after 2 hrs by HPLC analysis; type: physicochemical; conditions: read-out: Stability; procedure, shortened: as §5
[14] = Stability of the compound in DMEM media assessed as compound remaining at 250 uM after 5 hrs by HPLC analysis; type: physicochemical; conditions: read-out: Stability; procedure, shortened: as §5
[15] = Stability of the compound in DMEM media assessed as compound remaining at 213 uM after 2 hrs by HPLC analysis; type: physicochemical; conditions: read-out: Stability
[16] = Stability of the compound in DMEM media assessed as compound remaining at 213 uM after 1.5 hrs by HPLC analysis; type: physicochemical; conditions: read-out: Stability
[17] = Stability of the compound in DMEM media assessed as compound remaining at 213 uM after 0.5 hrs by HPLC analysis; type: physicochemical; conditions: read-out: Stability
[18] = Stability of the compound in DMEM media assessed as compound remaining at 213 uM after 1 hr by HPLC analysis; type: physicochemical; conditions: read-out: Stability

CC1=CC(=O)c2c(COC(N)=O)c3n(c2C1=O)C[C@H]1[C@@H]3N1C (some centres undefined)
IC50 (HuT78): 24 nM
Activity (Jurkat [1]): 0.51
Activity (Jurkat [2]): 17%
Retention_time [3]: 3.6 min
Activity (Jurkat [4]): Active
Activity (Jurkat [5]): 0.26
remaining at 7 h, 250 µM [6]: 72%
Activity (Jurkat [7]): 0.55
remaining at 49 h, 250 µM [8]: 18%
IC50 (Jurkat [9]): 8 nM
IC50 (HL-60): 30 nM
IC50 (HepG2): 342 nM
IC50 (HeLa): 525 nM
IC50 (Jurkat [10]): 4 nM
IC50 (T47D): 225 nM
Activity (Jurkat [11]): 0.32
Activity (Jurkat [12]): 41.9%
remaining at 2 h, 250 µM [13]: 89%
remaining at 5 h, 250 µM [14]: 78%

CN1[C@@H]2c3c(COC(N)=O)c4c(n3C[C@@H]21)C(=O)C=CC4=O (some centres undefined)
IC50 (HuT78): 131 nM
Activity (Jurkat [2]): 17%
Activity (Jurkat [4]): Active
Activity (Jurkat [5]): 0.49
Activity (Jurkat [7]): Active
IC50 (Jurkat [9]): 4160 nM
remaining at 2 h, 213 µM [15]: 8%
remaining at 1.5 h, 213 µM [16]: 14%
IC50 (HL-60): 2030 nM
IC50 (HepG2): 7870 nM
IC50 (HeLa): 6210 nM
IC50 (Jurkat [10]): 3960 nM
IC50 (T47D): 9290 nM
Activity (Jurkat [11]): 3.6
Activity (Jurkat [12]): inactive
remaining at 0.5 h, 213 µM [17]: 50%
remaining at 1 h, 213 µM [18]: 25%

CO[C@@]12[C@H](COC(N)=O)C3=C(C(=O)C(C)=C(N)C3=O)N1C[C@@H]1N[C@@H]12 [MITOMYCIN]
IC50 (HuT78): 66 nM
Activity (Jurkat [1]): Active
Activity (Jurkat [2]): 7.8%
Activity (Jurkat [5]): 96
Activity (Jurkat [7]): Active
IC50 (Jurkat [9]): 578 nM
IC50 (HL-60): 410 nM
IC50 (HepG2): 2940 nM
IC50 (HeLa): 1870 nM
IC50 (Jurkat [10]): 303 nM
IC50 (T47D): 17000 nM
Activity (Jurkat [11]): 87
Activity (Jurkat [12]): inactive
